# Assay outcomes as filed in PubChem BioAssay.
# DNMT1 inh: inhibitors of human DNMT1. hit rate 0.83% among 360,000. DNMT1 molecular beacon, Hinp1I cleavage, fluorescence. AID 588458. inhibition (reported as % activation of signal), % at 10 µM. P26358; in the data active means inhibition above about 50%
# STEP block: inhibitors of human striatal-enriched phosphatase STEP; P54829; recombinant STEP, OMFP fluorogenic substrate, fluorescence; inhibition, % at 20 µM; hit rate 0.25% among 360,000; AID 588621;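 active means inhibition at 20 µM, scaled per plate between control wells, above about 37%, limit read from the data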;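 further: 0% = DMSO with enzyme and substrate and 100% = substrate only without enzyme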
# Target sequence (P54829 whole entry, looked up): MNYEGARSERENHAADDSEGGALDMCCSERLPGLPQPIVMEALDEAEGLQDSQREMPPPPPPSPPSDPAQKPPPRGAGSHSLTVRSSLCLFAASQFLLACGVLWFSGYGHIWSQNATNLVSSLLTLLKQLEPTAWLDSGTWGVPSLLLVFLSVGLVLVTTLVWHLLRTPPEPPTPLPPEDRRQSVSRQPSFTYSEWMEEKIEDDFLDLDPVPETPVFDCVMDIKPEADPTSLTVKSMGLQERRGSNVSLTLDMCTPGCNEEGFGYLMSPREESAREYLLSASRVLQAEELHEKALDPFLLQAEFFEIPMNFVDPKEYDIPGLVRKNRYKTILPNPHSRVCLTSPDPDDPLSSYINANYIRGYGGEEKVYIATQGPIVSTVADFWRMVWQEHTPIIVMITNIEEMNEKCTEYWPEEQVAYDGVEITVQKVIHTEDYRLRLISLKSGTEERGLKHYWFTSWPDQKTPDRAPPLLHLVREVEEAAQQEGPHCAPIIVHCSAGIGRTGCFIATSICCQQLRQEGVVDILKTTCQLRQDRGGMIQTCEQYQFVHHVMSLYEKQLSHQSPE
#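 Measure: Control-normalized % inhibition with plate pattern correction | Test system: STEP phosphatase, cell-free reaction | Medium: pH 6.0 Bis-Tris with DTT and Tween 20 | Technique: Fluorescence, 480/540 nm | Times: Reaction 20 min, ambient temperature | Doses: Single compound dose of 20 µM, 1% DMSO final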
# SUMO1 PPI mod: modulators of human SUMO1-mediated protein-protein interactions. P63165. SUMO1 binding to a labelled peptide, TR-FRET, 1 h. inhibition, % at 20 µM. hit rate 0.33% among 360,000. AID 602429; in the data active means inhibition above about 37%
# Scp1 inh: blocks human Scp-1 phosphatase activity; Q9GZU7; Recombinant Scp1, phosphopeptide, malachite green phosphate absorbance; inhibition, % at 20 µM; hit rate 0.88% among 340,000;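 active means inhibition above about 50% at 20 µM, limit read from the data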;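 further: plate controls were DMSO wells with enzyme for no effect and wells lacking enzyme for full effect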
#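 Test system – truncated SCP-1 phosphatase (76-261aa) · Reagent – Phosphorylated 17-residue peptide substrate · Incubation – 45 min room-temperature reaction, 5 min colour, 30 min stabiliser · Detection – colorimetric phosphate reagent with accelerator and stabiliser, absorbance at 630 nm · Measure – % inhibition at 20 µM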
# LMPTP inh: blocks human LMPTP phosphatase; P24666; recombinant LMPTP-A, OMFP fluorogenic substrate, fluorescence intensity; inhibition, % at 20 µM; hit rate 0.22% among 360,000; AID 651560;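 active means compounds that cut the enzyme signal by at least half of the control window in the single-dose screen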;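 further: plate controls were DMSO wells with enzyme plus substrate for no effect and substrate without enzyme for full effect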
# Target sequence (P24666 whole entry, looked up): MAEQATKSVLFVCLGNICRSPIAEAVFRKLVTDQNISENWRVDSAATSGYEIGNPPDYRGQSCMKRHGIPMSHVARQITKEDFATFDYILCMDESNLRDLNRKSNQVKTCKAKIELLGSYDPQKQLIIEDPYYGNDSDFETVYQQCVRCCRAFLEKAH
#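 Assay system: LMPTP-A enzyme. Input: 0.625 nM LMPTP-A final. Probe or stimulus: 400 µM OMFP. Compound dosing: single 20 µM dose. Schedule: 50 min dark incubation at room temperature. Detection: fluorescence intensity of OMFP turnover product. Read-out: percent inhibition versus substrate-only and uninhibited controls. Benchmarks: no-enzyme low control, uninhibited high control.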
# HKDC1 inh: HKDC1 (human) hexokinase inhibition; recombinant HKDC1, G6PDH/diaphorase resazurin coupled fluorescence; inhibition, % at 20 µM; hit rate 0.16% among 340,000;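 active means inhibition above about 35% when tested at 20 µM, limit read from the data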;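 further: plate controls were DMSO wells with enzyme for no effect and DMSO wells lacking enzyme for full effect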
#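 Assay system – recombinant HKDC1 (HK5) hexokinase enzyme, produced in-house · Input – HKDC1 at 5 µg/mL · Reagent – glucose plus 1 mM ATP as hexokinase substrates · Timing – 90 min reaction incubation at room temperature, dark · Measured by – G6PDH/diaphorase-coupled fluorescence, 1 mM NADP, 100 µM resazurin, 525/613 nm · Benchmarks – DMSO-enzyme wells negative, buffer-substituted wells positive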
# Active calls of the source: *; · = no result given; ! = repeats disagree. Compounds with a hit are over-represented: about 1.8% of the library has one in this group of screens.
SMILES,DNMT1 inh,STEP block,SUMO1 PPI mod,Scp1 inh,LMPTP inh,HKDC1 inh
COc1ccc(C(=O)c2nc3ccccc3n2C(C)C)cc1,0.2,4.6,-0.6,-0.7,0.4,-5.0
CC(Cc1ccccc1)[n+]1cc(/N=C(\[O-])Nc2ccccc2)on1 (centres undefined),8.7,2.4,-5.5,0.4,-0.5,-4.8
COc1ccc(/C=C2/C(=O)N(Cc3ccco3)C(=O)N(C(C)C)C2=O)cc1,94.4*,-3.1,43.1*,-10.3,3.0,3.8
Cc1ccc(/C=C2\C(=O)NC(=S)N(c3ccc(F)cc3)C2=O)o1,35.1,-0.1,10.7,28.6,0.1,-0.1
O=C(O)c1cccc2c1NC(C(=O)O)C1CC(Sc3ccccc3[N+](=O)[O-])C(Cl)C21 (centres undefined),103.9*,98.1*,87.8*,55.5*,79.1*,5.5
CC(C)OS(C)(=O)=O,-0.3,-1.3,1.5,-9.2,-0.4,-3.3
CC(=O)C1CCC2C3CCC4CC(O)CCC4(C)C3C(=O)CC12C (centres undefined),1.1,-3.8,2.6,-5.4,-1.1,-9.3
CC[n+]1c(-c2ccccc2)c2cc(N)ccc2c2ccc(N)cc21,2.2,2.2,-61.0,4.7,72.0*,4.8
CCCCNC(=O)c1c(N)n(Cc2ccc3c(c2)OCO3)c2nc3ccccc3nc12,15.2,-1.6,63.6*,2.1,6.1,23.0
CCCCCn1c(N)c(C(=O)NCCN2CCOCC2)c2nc3ccccc3nc21,-23.2,1.9,4.3,-1.8,1.0,16.8
CC1C(c2ccccc2)OC(=O)N1C (centres undefined),4.2,-0.2,1.2,0.5,-2.1,-10.0
COC(=O)C1=C(c2ccc(OC)c(OC)c2)C[C@@H]2CC[C@H]1N2C(=O)NCc1ccc(F)cc1,-0.5,-0.8,2.4,-8.2,-0.4,-1.4
Nc1c(C(=O)NCc2ccco2)c2nc3ccccc3nc2n1Cc1ccccc1,-31.2,-3.0,-5.7,-1.8,2.4,7.3
CC(C)C[C@@H]1COc2cc(N3CCN(C)CC3)ccc2S(=O)(=O)N1,·,·,0.1,·,-1.5,·
CC(=O)c1ccc2c(c1)C1C(Cl)C(Sc3ccccc3[N+](=O)[O-])CC1C(C(=O)O)N2 (centres undefined),114.2*,19.0,84.4*,48.2,77.8*,20.1
CC1=C(C/C(C)=C/c2ccccc2)/C(=C/CO)[C@@H]2OC(=O)O[C@]2(C)C12CC2,-0.2,0.6,2.0,-5.2,2.8,1.1
CN(C)c1ccc(/C=C/C=C/c2sc3ccccc3[n+]2C)cc1,-6.3,4.5,-45.1,-3.6,16.2,2.6
Nc1c(C(=O)NCc2ccco2)c2nc3ccccc3nc2n1Cc1ccc(F)cc1,21.4,-11.8,40.2*,-4.1,8.4,22.2
CC(C)OC(=O)c1c(N)n(CC2CCCO2)c2nc3ccccc3nc12 (centres undefined),-15.6,2.5,42.1*,-9.3,2.5,1.1
O=C1NC(=O)N(Cc2ccco2)C(=O)/C1=C\c1cccn1CCOc1ccc(Cl)cc1,59.3*,-2.2,20.7,-2.7,3.4,19.1
O=C1NC(=O)N(Cc2ccco2)C(=O)/C1=C/c1ccc(-c2cccc([N+](=O)[O-])c2)o1,97.7*,38.7,37.6*,82.1*,42.4,36.9*
CN(C)c1ccc(/C=C/c2cc[n+](C)c3ccccc23)cc1,8.7,16.3,-44.3,12.1,54.7*!,15.2
COc1cc(C(c2c(C)[nH]n(-c3ccccc3)c2=O)c2c(C)[nH]n(-c3ccccc3)c2=O)cc(OC)c1OC,9.1,2.3,53.5*,5.7,8.5,0.7
Nc1ccc(CC2=NCCN2)cc1,56.9*,0.2,-7.7,-18.1,-3.8,-5.3
Cc1cccc(OCCn2cccc2/C=C2/C(=O)NC(=O)N(Cc3ccco3)C2=O)c1,59.7*,2.4,11.9,9.8,4.2,14.7
SMILES,DNMT1 inh,STEP block,SUMO1 PPI mod,Scp1 inh,LMPTP inh,HKDC1 inh
COC(=O)C(O)(c1c(C)[nH]n(-c2ccccc2)c1=O)C(F)(F)F (centres undefined),-19.1,-1.2,-0.9,-14.5,-1.5,-5.5
Cc1ccccc1NC(=NCCCN1CC1)Nc1ccccc1C,-99.8,7.8,34.3*,14.6,21.2,9.1
C=CCN1C(=O)NC(=O)/C(=C\c2ccc(-c3ccccc3[N+](=O)[O-])o2)C1=O,4.1,3.0,-9.8,12.3,-0.2,1.2
CCC1(CC)C(=O)N(C)C(=O)NC1=NC,0.8,-1.9,0.8,-6.9,-1.5,-1.2
Cc1cc(/C=C2\C(=O)NC(=O)N(Cc3ccccc3)C2=O)c(C)n1C1CC1,-6.2,-3.8,-5.3,-3.2,0.3,-4.2
CC12CCC3C(CC=C4CC(O)CCC43C)C1CC(=CN1CCOCC1)C2=O (centres undefined),1.8,-0.7,1.8,0.5,2.0,-3.8
CCN1C(=O)C(=C2C=C(C)N(Cc3ccco3)C(C)=C2)C(=O)N(CC)C1=S,-2.0,1.1,1.6,-15.2,1.0,-3.6
CCOC(=O)C1CCN(/C=C2/C(=O)NC(=O)N(c3ccc(OCC)cc3)C2=O)CC1,-2.9,-0.8,2.2,-5.9,-1.3,6.7
CC[n+]1c(/C=C/C=C/c2ccc(N(C)C)cc2)sc2ccccc21,-20.3,20.8,-59.4,-6.9,90.5*,19.1
O=C(c1ccc(F)cc1)N1CCC2(CC1)OCCO2,5.4,2.6,2.1,-3.5,-1.9,-6.4
Cc1ccc(N2C(=O)/C(=C/c3ccc(CN(CCC#N)S(C)(=O)=O)o3)C(=O)NC2=S)cc1,110.2*,18.6,39.5*,43.4,6.3,8.2
COc1ccc(C(=O)OCC2CN2c2cccc([N+](=O)[O-])c2)cc1 (centres undefined),·,·,-14.4,·,0.0,·
Cc1cc(/C=C2/C(=O)NC(=O)N(Cc3ccco3)C2=O)c(C)n1-c1ccccc1,55.4*,0.8,15.5,7.0,3.3,15.5
CC(C)(C)C(=O)O[C@H]1CC[C@@]2(C)C(=CC(=O)C3C2CC[C@]2(C)C(=O)[C@H](O)CC32)C1 (some centres undefined),-3.0,-2.0,1.2,-5.0,-1.8,-1.5
CC1=NCCc2c1[nH]c1cc(O)ccc21,163.0*,-2.7,-41.5,-11.3,2.1,0.9
NC(=O)C1CCN(/C=C2\C(=O)NC(=O)N(Cc3ccco3)C2=O)CC1,52.0*,22.4,13.7,69.2*,9.1,4.3
N#CC1c2ccccc2-n2nncc2CN1S(=O)(=O)c1cc(Cl)cc(Cl)c1 (centres undefined),3.4,-2.0,3.1,-4.2,-3.1,-5.0
O=C(Cc1cc(=O)oc2cc(O)ccc12)NN=Cc1ccc(N(CCCl)CCCl)cc1,-3.2,-3.2,92.4*,-1.0,1.8,31.8
